Fewer inactive variants are shown than the library holds. Where only a bound is given, the exact number is not on record here.

Sequences and labels used below:
B1: tRNA (parent)
chain: GUUCCGUUGGCGUAAUGGUAACGCGUCUCCCUCCUAAGGAGAAGACUGCGGGUUCGAGUCCCGUACGGAACG

The variants in the series derive from B1. Nature of the series: yeast fitness relative to wild type (ratio to wild type); higher = fitter; tRNA-Arg(CCU), competitive growth, 37 C, YPD. The gist of the method: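 Start and end populations of a pooled competition were compared by 100-nucleotide paired-end sequencing of gene amplicons. The Saccharomyces cerevisiae strains carried tRNA-Arg(CCU) gene variants at the native genomic locus, synthesised with a 3% per-site mutation rate at 69 sites, and competed in YPD at 37°C for 24 hours in six parallel replicates. Darwinian fitness relative to wild type was based on the change in genotype frequencies. Genotypes required ≥ 100 starting reads, and estimates < 0.5 were set to 0.5.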
Take GUUCCGUUGGCGUAAUGAUAACGCGUCUCCCUCCUAAGGAGAAGACUGCGGGUUCGAGUACCGUACAGAACG: the yeast fitness is not above 0.5.
Regarding GUUCCGUUGGCGUAAUGAAAACGCGUCUCCCUCCUAAGGAGAAGACUGCGGGUUCGAGUCUCGUACGGAACG, the yeast fitness was 0.61.
The figure for GUUCCGUUGGCGUAAUGAUAACGCGUCUCCCUCCUAAGGAGAAGACUGAGGGUUCGAGUCCCGUUCGGAACG is 0.558; for GUUCCGUUGGCGUAAUGCUAACGCGUCUCCCUCCUACGGAGAAGACUGGGGGUUCGAGUCCCGUACGGAGCG it is not above 0.5.
Turning to GUUCCGUUGGCGUAAUGCUAACGCGUCUCCCUCCUUAGGAGAAGACUGCGGGUUUGAGACCCGUACGGAACG, the yeast fitness is not above 0.5.
As to GUUCCGUUGGCGUAAUGAUAACGCGUCUCCCUCCUAAGGAGAAGACUGUGGGUUCGAGUCCCGUACGGAACG, the yeast fitness came to 0.892.
The figure for GUUCCGUUGGCGUAAUGAUAACGCGUCUCCCUCCUAAGGACAAGACUGCGGGUACGAGUCCCAUACGGAACG is not above 0.5.
The figure for GUUCCGUUGGCGUAAUGAUAACGCGUCUCCCUCCUAAGGAGAAGACUGCGGGUUCGAGUCCCGUACGCUACG is not above 0.5.
Under GUUCCGUUGGCGUAAUGAUAACGCGUCCCCCUCCUAAGGAGAAGACUGCGGGUUCGAGUCCCGUACGGAACG stands 0.739; under GUUCCGUUGGCGUAAUGAUAACGCGUCUCCCUCCUAAGGACCAGACUGUGGGUUCGAGUCCCGUACGGAACG, 0.522.
For the variant GUUCCGUUGGCGUAAUGAUAACGCGUCUCCCUCCUAAGGAGAAGACUGCGAGUUCGUGUCCCGUACGGAACG, the yeast fitness was 0.536.
The figure for GUUCCGUUGGCGUAAUGAUAACGCGUCUCCCUCCUAAGGAGAAGACUGCGAGUUCGAGUCCCGUACGGAGCG is not above 0.5; for GUUCCGUUGGCGUAAUGAUAACGCGUCUCCCUCCUAAGGAGAAGACUACGGGUUCGCGCCCCGUACGGAACG it is not above 0.5; for GUUCCGUUGGCGUAAUGAUAACGCCUCUCCCUCCUAAGGAGAUGACUGCGGGUUCGAGUCCCGUACGGAACG it is 0.6.
Under GUUCCGUUGGCGUAAUGAUAACGCGUCUCCCUCCUAAGGAGAAGAUUGCGGGUUCGAGCCCCGUACGAAACG stands 0.53.
Under GUUCCGUUGGCGUAAUGCUGACGCGUCUCCCUCCUAAGGAGAAGACUGCGGGUUUGAGUCCCGUACCGAACG stands not above 0.5; under GUUCCGUUGGCGUAAUGAUAACGCGUCUCCCUCCUAAGGAGAAGACUGCGGGAGCGAGUCCCGUACGGAACG, not above 0.5; under GUUCCGUUGGCGUAAUGCUAGCACGUCUCCCUCCUAAGGAGACGACUGCGGGUUCGAGUCCCGUACGGAACG, not above 0.5.
For GUUCCGUUGGCGUAAUGAUAACGCGUCUCCCUCCUAAGGAGAAGACUGCGGGUUCGAGUCCCGCACGGAACG, the yeast fitness was 0.66.
The figure for GUUCCGUUGGCGUAAUGAUAACGCGUCUCCCUCCUAAGGAGAAGACUGCCGGUUCCAGUCCCGUACGGAACG is not above 0.5.
Under GUUCCGUUGGCGUAAUGAUAACGCGUCUCCCUCCUAAGGAGAAGACUGCGGGUUCGAGUCCUGAACGGAACG stands 0.517; under GUUCCGUUGGCGUAAUGAUAACGCGUCUCCCUCUUAAGGAGAAGACUACGGGUUCGAGUCCCGUCCGGAACG, not above 0.5.
Under GUUCCGUUGGCGUAAUGAUAACGCAUCUCCCUCCUAAGGAGAAGAUUGCGGGUUCGAGCCCCGUACGAAACG stands not above 0.5; under GUUCCGUUGGCGUAAUGAUAACGCAUCUCCCUCCUAAGGAGAAGACUGCGGGUUCGAGUCCCGUACGGAACG, 0.665; under GUUCCGUUGGCGUAAUGAUAACGCGUCUCCCUCCUAAGGAGAAAACUGCGGGUUCGGGUCCCGUACGGAACG, not above 0.5.
In the case of GUUCCGUUGGCGUAAUGAUAACGCCUCUCGCUCCUAAGGAUAAGACUGCGGGUUGGAGUCCCGUACGGAACG, the yeast fitness is not above 0.5.
The figure for GUUCCGUUGGCGUAAUGCUAGCGCGUCUCCCUCCUAAGGAGAAGACUGCGGGUUCGAGUCCCGUACAGAACG is not above 0.5.
For the variant GUUCCGUUGGCGUAAUGCUAACGCGUCUCCCUCCUCAGGAGAAGACUGCGGGUUCGAGUCCCGUACGGAACG, the yeast fitness is not above 0.5.
Under GUUCCGUUGGCGUAAUGAUAACGCGUCUCCCUCCUAAGGAGAAGACUGCGGGUUCGAGUCCCGUACCGAACG stands 0.841; under GUUCCGUUGGCGUAAUGAUAACGCGUCUCCCUCCUAAGGAGAAGACUGCGGGUUCGAGUCCCGUACAGAACG, 0.675; under GUUCCGUUGGCGUAAUGAUAACGCGUCUCCCUCCUAAGGAGAAGACUGCGGGUUCGAGUCCCGUACUGAACG, 0.75.
Under GUUCCGUUGGCGUAAUGAUAACGCCUCUCCCUCCUAAGGAGAAGACUGCGGGUUCGAGUCCCGUACGGAUCG stands 0.555.
The figure for GUUCCGUUGGCGUAAUGAUAACGCAUCUCCUUCCUAAGGAGAAGACUGCGGGUUCGAGUCCCGUACGGAACG is 0.63.
Turning to GUUCCGUUGGCGUAAUGAUAACGCGUCUCCCUCCUAAGGAGAAGACUGCGGGUUCGAGGCCCGUACGGAACG, the yeast fitness came to 0.776.
Under GUUCCGUUGGCGUAAUGAUAACGCGUCUCCCUCCUAAGGAGAAGACUGCAGGUUCGAGUCCCGUACGGAACG stands 0.853.
The figure for GUUCCGUUGGCGUAAUGAUAACGCGUCUCCCUCCUAAGGAGAAGACUGCGGGUUCGAGUCCCGUACGCAACG is 0.662; for GUUCCGUUGGCGUAAUGAUAACGCGUCUCCCUCCUAAGGAGAAGACUGCGCGUUCGAGUCCCGUACGGAACG it is not above 0.5; for GUUCCGUUGGCGUAAUGAUAACGCGUCUCCCUCCUAAGGAGAAGACUGCCGGUUGGAGUCCAGUACGGAACG it is 0.561.

The values above are taken from the RNAGym collection of RNA variant scans (doi:10.1126/science.aae0568).
